Assay outcomes deposited in PubChem BioAssay by Broad Institute.
GASC1 inh: KDM4C (human) demethylase inhibition. Q9H3R0. inhibition, % at 12.5 µM. 0.15% of 96,000 active. GST-KDM4C 2-372, H3K9me3 peptide, LANCE TR-FRET;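 active = mean replicate inhibition above about 25%, with at least 55% of replicates also reaching it, limit read from the data, passing the limit was not always enough; inconclusive = only one of those two conditions met; inactive = neither condition met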
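System: N-terminal GST-fused human GASC-1 (KDM4C) fragment, residues 2-372 / Amount: 10 nM GST-KDM4C in enzyme reaction / Also added: H3K9me3 peptide with Fe(II)/2OG / Times: 30 min demethylation and 1 h detection at room temperature / Signal: LANCE TR-FRET / Read-out basis: Fall in 671/618 emission ratio as inhibition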
IDH1 mut inh: blocks human IDH1 R132H reductase activity. diaphorase/resazurin fluorescence, 60 min. inhibition, % at 10 µM. 0.18% of 70,000 active. AID 624101; in the data active = inhibition above about 34%; inconclusive = no clear call, values can overlap the other calls; inactive = below about 11%
Target sequence (O75874 whole entry R132H): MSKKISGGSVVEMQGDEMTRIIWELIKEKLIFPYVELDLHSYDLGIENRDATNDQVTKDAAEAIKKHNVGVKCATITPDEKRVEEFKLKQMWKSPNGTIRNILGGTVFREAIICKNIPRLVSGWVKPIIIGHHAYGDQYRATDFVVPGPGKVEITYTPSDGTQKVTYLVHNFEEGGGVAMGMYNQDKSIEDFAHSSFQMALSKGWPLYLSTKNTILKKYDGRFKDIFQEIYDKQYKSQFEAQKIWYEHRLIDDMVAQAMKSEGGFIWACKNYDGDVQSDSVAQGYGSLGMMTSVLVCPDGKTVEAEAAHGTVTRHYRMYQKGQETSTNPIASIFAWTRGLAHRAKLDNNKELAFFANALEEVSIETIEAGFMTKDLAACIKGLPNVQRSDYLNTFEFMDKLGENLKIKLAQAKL
T cruzi growth-1: inhibitors of T. cruzi proliferation. inhibition, % at 8.34 µM. T. cruzi beta-gal in NIH3T3, GalScreen luminescence, 90 h. 5.9% of 77,000 active;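 active = mean inhibition above about 93%, with at least 55% of replicates each passing it, limit read from the data, passing the limit was not always enough; inconclusive = only one of those two conditions holds; inactive = neither condition holds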
Pf Dd2 growth: P. falciparum Dd2 growth inhibition; SYBR Green, 72 h; active compounds read low; activity change, % at 10 µM; 2.3% of 94,000 active; AID 1159554; in the data active = activity change below about -80%; inconclusive = no clear call, values can overlap the other calls
T cruzi growth-2: Trypanosoma cruzi proliferation inhibition | shares compounds with T cruzi growth-1 | T. cruzi beta-gal in NIH3T3, GalScreen luminescence, 90 h | inhibition, % at 8.35 µM | 72% of 5,600 active | AID 651739;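 active = mean replicate inhibition above about 95% and at least 55% of replicates individually reaching it, limit read from the data; inconclusive = only one of the two criteria is met; inactive = neither criterion is met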
T cruzi growth-3: inhibitors of T. cruzi proliferation. shares compounds with T cruzi growth-1. T. cruzi beta-gal in NIH3T3, GalScreen luminescence, 90 h. inhibition, % at 2.09 µM. 21% of 5,600 active. AID 651740;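 active = mean inhibition above about 95%, with at least 55% of replicates also reaching it, limit read from the data; inconclusive = meets just one of the two conditions; inactive = meets neither condition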
NIH3T3 tox: NIH/3T3 (mouse) viability loss; cytotoxicity (signal decrease), % at 8.35 µM; 14% of 5,600 active; NIH/3T3 viability, CellTiter-Glo ATP luminescence, 90 h; shares compounds with T cruzi growth-1;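 active = mean signal decrease across replicates above about 35% based on untreated-well scatter, with enough replicates individually passing, limit read from the data; inconclusive = no rule stated though some were filed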
3T3 cytotox 2: cytotoxicity in mouse NIH/3T3 fibroblasts; shares compounds with T cruzi growth-1; NIH/3T3 viability, CellTiter-Glo ATP luminescence, 90 h; inhibition, % at 24.9 µM; 56% of 5,600 active; AID 651744;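 active = mean loss of cell viability signal at or above a set limit, and enough replicates individually reaching it; inconclusive = meets only the mean limit or only the replicate share; inactive = meets neither condition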
Hits are given with their value; n = inactive; u = inconclusive; x = no result shown; ! = a repeat was not active. This is a sample that favours compounds with a hit; in the whole collection about 5.8% have one here.

SMILES	GASC1 inh	IDH1 mut inh	T cruzi growth-1	Pf Dd2 growth	T cruzi growth-2	T cruzi growth-3	NIH3T3 tox	3T3 cytotox 2
CCOc1ccc2ccccc2c1C(=O)NCc1cccnc1	x	n	x	x	x	x	x	x
C[C@H](CO)N1C[C@H](C)[C@H](CN(C)Cc2ccc(C(F)(F)F)cc2)Oc2c(NC(=O)c3ccncc3)cccc2C1=O	n	n	u	n	n	n	n	n
CO[C@H](CN(C)S(=O)(=O)c1ccc(Cl)cc1)[C@H](C)CN(Cc1ccccc1Cl)[C@H](C)CO	n	n	105.6	n	111.2	n	n	106.6
C[C@H](CO)N1C[C@H](C)[C@@H](CN(C)Cc2ccc(Oc3ccccc3)cc2)Oc2ncc(-c3ccncc3)cc2C1=O	n	n	109	n	111	n	n	105
COc1ccc(C#Cc2ccc([C@H]3[C@@H](CO)N4CCCCN(S(=O)(=O)c5ccccc5)C[C@H]34)cc2)cc1	n	x	101	n	98	n	n	104
O=C(C[C@H]1CC[C@H]2[C@@H](COC[C@H](O)CN2Cc2cc(F)ccc2F)O1)NCc1ccc(Cl)cc1	n	x	u	n	n	n	n	n
C[C@H](CO)N1C[C@H](C)[C@H](CN(C)Cc2ccc(Oc3ccccc3)cc2)Oc2c(NC(=O)Nc3ccc(F)cc3)cccc2C1=O	n	n	n	n	x	x	x	x
Cc1cc(C)c(NC(=O)CN(C)S(=O)(=O)c2ccccc2)c(C)c1	x	n	x	x	x	x	x	x
COc1ccc(S(=O)(=O)N(C)C[C@H]2Oc3cc(-c4cccc(F)c4)ccc3S(=O)(=O)N([C@H](C)CO)C[C@@H]2C)cc1	n	n	x	n	x	x	x	x
COc1ccc(C#Cc2ccc([C@H]3[C@H]4CN(C(=O)Nc5ccccc5)CCCCN4[C@H]3CO)cc2)cc1	n	x	119	n	108	n	n	n
CC(C)CC#Cc1ccc2c(c1)O[C@@H](CN(C)C(=O)Cc1ccccc1)[C@@H](C)CN([C@@H](C)CO)S2(=O)=O	n	n	126	n	103	n	n	104
Cc1ccc(S(=O)(=O)N2C(=O)CCC2C(=O)Nc2ccc(Cl)c(C(F)(F)F)c2)cc1 (centres undefined)	x	n	x	x	x	x	x	x
COc1ccc(C(=O)Nc2ccccc2C(=O)OCc2cccc([N+](=O)[O-])c2)cc1	x	n	x	x	x	x	x	x
N#C[C@@H]1N[C@@H](CO)[C@H]1c1ccc(C#CC2CCCC2)cc1	n	x	u	n	n	n	n	n
C[C@@H]1CCCCO[C@@H](CN(C)S(=O)(=O)c2ccc(F)cc2)[C@H](C)CN([C@@H](C)CO)C(=O)c2cc(NS(=O)(=O)c3ccc(Cl)cc3)ccc2O1	n	n	103	n	95	n	n	34
C[C@H](CO)N1C[C@H](C)[C@H](CN(C)Cc2ccc(Cl)c(Cl)c2)Oc2ccc(NC(=O)Nc3ccc(C(F)(F)F)cc3)cc2C1=O	n	n	103	n	98	109	n	108
COc1cccc(CN2CCCCN3[C@@H](CO)[C@H](c4ccc(C#Cc5cccnc5)cc4)[C@@H]3C2)c1	n	x	117	n	109	n	n	103
C[C@@H]1CCCCO[C@@H](CN(C)S(=O)(=O)c2ccc(Cl)cc2)[C@@H](C)CN([C@H](C)CO)C(=O)c2cc(NS(=O)(=O)c3ccc(F)cc3)ccc2O1	n	x	n	n	x	x	x	x
Cc1ccccc1-c1ccc([C@H]2[C@@H](CO)N3CCCCN(C(=O)c4cccnc4)C[C@H]23)cc1	n	x	99.1	n	97.0	n	n	n
C[C@H](CO)N1C[C@H](C)[C@H](CN(C)S(=O)(=O)c2cccs2)Oc2ncc(C#Cc3ccccc3)cc2C1=O	n	n	119!	n	109	n	n	n
O=C(C[C@@H]1CC[C@@H]2[C@H](COC[C@@H](O)CN2Cc2cc(F)ccc2F)O1)N[C@H]1CCN(Cc2ccccc2)C1	n	x	n	n	x	x	x	x
COc1ccc(CN(C)C[C@@H]2OCCCC[C@@H](C)Oc3ccc(NC(=O)Nc4ccc(OC)cc4)cc3C(=O)N([C@H](C)CO)C[C@H]2C)cc1	x	x	n	u	x	x	x	x
C[C@H](CO)N1C[C@H](C)[C@H](CN(C)S(=O)(=O)c2ccccc2F)Oc2cc(-c3ccncc3)ccc2S1(=O)=O	n	n	x	n	x	x	x	x
Cc1ccc(-c2ccc3c(c2)O[C@H](CN(C)C(=O)NC(C)C)[C@@H](C)CN([C@H](C)CO)S3(=O)=O)cc1	n	n	n	n	x	x	x	x
